# High-throughput results as filed in PubChem BioAssay.
# A selection: hits, their analogues and other compounds. The true share with any hit is near 2.6%.
# Yeast life ext – compounds extending yeast replicative lifespan, primary screen, S. cerevisiae, OD615. S. cerevisiae growth with nicotinamide; deaD strain in restrictive glucose medium. inhibition of the nicotinamide effect, % at 10 µM. hit rate 0.68% among 130,000. AID 775, 2007;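 active means inhibition above a set limit, placed 3 SD over the median of all compounds, cut at about 26% in these data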;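 further: 0% = nicotinamide-treated wells and 100% = cells grown without nicotinamide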
#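 assay system = DeaD-strain S. cerevisiae | measured by = absorbance at 615 nm | probe or stimulus = nicotinamide 1.5 mM | buffer or medium = CSMM-D glucose medium, restrictive | times = 48 h at 30 °C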
# RAM network inh – inhibitors of the yeast RAM network, primary screen, dse1pr::URA3 reporter, 5-FOA selection | S. cerevisiae dse1pr::URA3 reporter, 5-FOA growth OD615, 2 d; analog-sensitive cbk1-as2 kinase mutant strain | hit rate 1.8% among 190,000 | AID 868, 2007 | inhibition, % at 50 µM;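 active means inhibition above a set limit, 3 SD over mean compound inhibition, cut at about 8.4% in these data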;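 further: 0% = DMSO-only wells with no growth and 100% = 10 µM 1-NA-PP1 full growth; inhibition rescues growth on 5-FOA so higher OD means more RAM inhibition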
# Yeast growth inh – growth inhibitors of yeast BB579 in restrictive medium, primary screen, yeast lifespan-shortening project, S. cerevisiae; OD615, 48 h; inhibition, % at 10 µM; hit rate 0.51% among 140,000;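 active means inhibition above a set limit, 3 SD over the mean compound inhibition, cut at about 44% in these data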
#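 controls = amphotericin B 10 µg/mL, positive | assay system = DeaD yeast strain BB579 | schedule = 48 h compound exposure at 30 °C after 4 h preincubation | detection = OD615 turbidity measurement | medium = restrictive CSMM-D medium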
# The depositor's hits bear a star; x = no result shown.
SMILES,Yeast life ext,RAM network inh,Yeast growth inh
Cc1cc(=O)oc2cc(OC(=O)CCCCCN3C(=O)c4ccccc4C3=O)ccc12,32*,6,-50
O=C(Oc1coc(CSc2ncccn2)cc1=O)c1ccc(Br)o1,38*,1,-6
CC(=O)c1cc(-c2ccccc2)n(CCC(=O)NC(C)(C)C)c1C,x,1,x
Cc1ccc(Oc2ncccc2COC(=O)Nc2ccccc2C)cc1,x,3,x
CC(=O)/C(=N\Nc1ccc(C)cc1)N1CCOCC1,-13,-2,92*
C=C(C)c1cccc(C(C)(C)NC(=O)Nc2ncccn2)c1,-3,2,-30
N#Cc1c(Nc2cccc(F)c2)sc2c(O)cc(=O)[nH]c12,x,4,x
CCOc1ccc(CC(=O)C2C(=O)CC(C)(C)CC2=O)cc1OCC,14,1,-40
FC(F)(F)c1cc(-c2ccco2)nc(N2CCN(Cc3ccccc3)CC2)n1,-14,0,-27
O=C(c1ccccc1)[C@H]1CC=CC[C@H]1C(=O)O,2,2,-13
CCCCC(=O)Nc1cccc(NC(=S)NC(C)=O)c1,0,1,-12
CCOc1cc(NS(=O)(=O)c2ccc(NC(C)=O)cc2)c(OCC)cc1NC(=O)c1cccs1,3,6,-1
COC(=O)CSc1nc(-c2ccccc2)nc2ccc(F)cc12,-1,5,-30
COCn1ccnc1C(O)(c1ccc(OC)cc1)c1ccc(OC)cc1,11,2,14
N#Cc1ccc(CSc2nnc(-c3ccccn3)n2-c2ccccc2)cc1,-2,2,-22
Cc1ccc(CNC(=O)c2oc3ccc(S(=O)(=O)N4CCC5(CC4)OCCO5)cc3c2C)cc1,-4,5,-58
Nc1c(Nc2ccccc2)c2ccccc2oc1=O,-26,9.8*,48*
CN(C)c1ccc(/C=C2\CCC/C(=C\c3ccccc3)C2=O)cc1,3,9.0*,-37
CCOC(=O)C1=C(O)/C(=C/c2ccc(OCC(=O)O)c(OCC)c2)SC1=Nc1ccc(C)cc1,x,7,x
O=C(CSc1ccc(Cl)cc1)N/N=C/c1cccnc1,x,0,x
Fc1ccc(NC(=S)Nc2cccnc2)c(F)c1F,x,1,x
CCOC(=O)c1sc(NC(=O)CSc2nc(-c3ccco3)cc(C(F)(F)F)n2)c(C(=O)OC)c1C,2,3,-61
COCCn1nnnc1C(C(C)C)N1CCCC(C)C1 (stereo not drawn),x,1,x
CC(C)NC(=O)CN1CCC(c2ccccc2)C(O)C1 (stereo not drawn),x,0,x
Nn1c(=O)c2ccccc2n2c(SCc3ccccc3)nnc12,-12,3,-9
SMILES,Yeast life ext,RAM network inh,Yeast growth inh
CC(=O)C(C(C)=O)c1c(Cl)c(O)c(O)c2c(C(=O)c3ccccc3)coc12,37*,6,-32
CC(C)(C)C1=NN(C(=O)c2ccccc2)C(O)(C(C)(C)C)C1 (stereo not drawn),-2,10*,-16
CN(C[C@H](c1ccccc1)N(C[C@H](Cc1ccccc1)N(CCc1ccccc1)N=O)N=O)N=O,x,8,x
O=C(CCC1CCCN(c2ncccn2)C1)NCc1ccc(F)c(F)c1 (stereo not drawn),x,3,x
Cc1cc(O)c(/C=N/Nc2ccccc2Cl)c(=O)o1,-32,0,98*
O=C(CCC1CCCCC1)NNC(=O)c1cnccn1,-3,-1,2
Cc1cc(S(=O)(=O)NCc2ccccc2)ccc1OCC(=O)Nc1cccc([N+](=O)[O-])c1,-1,11*,-11
Cc1nc(CC(C)C)cc(C(=O)N2CCCC(CNS(=O)(=O)c3cccs3)C2)n1 (stereo not drawn),x,0,x
CCN(CC)S(=O)(=O)c1cccc(C(=O)Nc2cc(C)cc(C)c2)c1,-1,8.5*,-36
COc1ccc(CCNCC(=O)Nc2ccccc2C(F)(F)F)cc1,x,0,x
CCOc1ccc(NC(=O)N[C@@H](CCSC)C(=O)OC)cc1,8,-1,-37
CCCCC(=Nc1ccccc1OC)C1=C(O)CC(c2ccccc2)CC1=O (stereo not drawn),67*,-2,17
COc1ccc(OCCSc2nnc(CCNC(=O)c3ccc(Cl)c(Cl)c3)n2C)cc1,1,6,-24
O=c1c(Cc2c(F)cccc2Cl)c(O)ccn1CCCN1CCOCC1,x,1,x
O=C(C/C=N\OCc1ccc([N+](=O)[O-])cc1)Nc1ccc(F)cc1F,x,2,x
Cc1cc(NC(=O)CCS(=O)(=O)c2nc(-c3ccccc3)cc(C(F)(F)F)n2)no1,x,2,-22
CCCc1nc(Nc2nc3ccccc3o2)nc(C)c1C(=O)OCC,-4,11*,-58
O=C(O)COn1c(-c2ccc(Cl)cc2)nc2ccc(Cl)cc21,x,5,x
CCn1c(=S)sc2c(=O)[nH]c(C)nc21,0,0,-36
CC(C)(C)c1cc(OC(=O)c2ccccc2F)ccc1O,x,0,x
Cn1c(=O)c2c(nc(Br)n2CC(=O)c2cccs2)n(C)c1=O,36*,1,-82
CCN(CC)S(=O)(=O)c1ccc2oc(C(=O)N3CCc4ccccc4C3)c(C)c2c1,4,3,-51
Cc1c(C=O)c2ccccc2n1CC(=O)NC(C)c1ccccc1 (stereo not drawn),x,0,x
Cn1cccc1/C=N/N1CCN(c2ccccc2)CC1,x,0,x
Cn1nc(CSc2ccccc2)c(C=O)c1Cl,x,-1,x
SMILES,Yeast life ext,RAM network inh,Yeast growth inh
COc1cccc(-c2nc(C(N)=O)c3[nH]c(=O)n(-c4ccccc4)c3n2)c1OC,0,4,-39
C/C(=N\NC(=O)c1c(-c2ccccc2Cl)noc1C)c1cccc(NC(=O)C(C)C)c1,1,0,-38
O=[N+]([O-])c1ccc(N2CCN(C(=S)NCc3ccc(Cl)cc3)CC2)cc1,x,9.3*,x
Cc1cc2nc(-c3cccnc3SCC(=O)NC(C)C)[nH]c2cc1C,x,1,x
Cc1ccc(C(C[N+](=O)[O-])n2nc(C)cc2C)cc1 (stereo not drawn),19,-1,47*
CC1CN(CC(=O)Nc2ccc([N+](=O)[O-])cc2Br)CC(C)O1 (stereo not drawn),x,0,x
CC(=O)O[C@]1(C(C)=O)CC[C@H]2[C@@H]3C=C(Cl)C4=CC(=O)CC[C@]4(C)[C@H]3CC[C@@]21C,2,8.8*,-18
COc1c(Cl)cc(C(=O)Nc2ccccc2-c2ccccc2)cc1Cl,-28,8.7*,-26
Cc1nc2cc(-c3cccc(F)c3)nn2c(N2CCN(C(=O)c3ccco3)CC2)c1C,-21,6,-30
CN(CC(=O)Nc1ccccc1Sc1ccccc1)C1CCCCC1,x,1,x
CCCn1c(C)cc(C(=O)COc2ccc(C)nc2[N+](=O)[O-])c1C,-4,0,-28
O=C(Nc1nnc(CCS(=O)(=O)c2ccc3ccccc3c2)s1)c1ccc([N+](=O)[O-])cc1,5,8.4*,-28
CCN(CC)S(=O)(=O)c1cc(NS(=O)(=O)c2cc(Cl)ccc2Cl)ccc1C,20,11*,-38
CCCn1c(=O)c(C(=O)NCc2ccncc2)c(O)c2ccccc21,28*,-1,-7
COc1ccc(CCN2C(=O)N(c3ccc(OC)cc3)C(=O)C2CC(=O)Nc2ccccc2)cc1 (stereo not drawn),x,9.1*,x
O=C1c2ccccc2C(Nc2ccc3c(c2)OCCO3)N1c1ccccn1 (stereo not drawn),36*,1,-15
O=C(CCNC(=O)OCc1ccccc1)NC1CCCCCC1,0,1,-31
